Source: ChEMBL document CHEMBL1158631, “Discovery of novel 1-phenyl-cycloalkane carbamides as potent and selective influenza fusion inhibitors” (Bioorg Med Chem Lett, 2010)
pEC50, pIC50: −log10 of the molar value.

What was measured:
[1] = Cytotoxicity against MDCK cells; assay type: cell-based, Canis lupus familiaris; details: dog
Procedure, shortened: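 Uninfected MDCK cells were exposed to compounds. CC50 is the concentration inhibiting 50% of MDCK cell growth relative to control.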

[2] = Antiviral activity against Influenza A virus (A/Weiss/43 (H1N1)) infected in MDCK cells assessed as inhibition of virus-induced cytopathic effect; assay type: functional, organism-based, Influenza A virus (A/Weiss/1943(H1N1))
Procedure, shortened: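 MDCK cells infected with influenza A/Weiss/43 (H1N1). Compounds were titrated at multiple doses after a primary single-dose screen. The read-out was protection from viral cytopathic effect, and EC50 is the concentration inhibiting 50% of cytopathic effect. Values are means of triplicate or of at least duplicate experiments.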

[3] = Toxicity assessed as haemolysis in chicken RBC; assay type: cell-based, Gallus gallus, Erythrocyte; details: for pIC50: Gallus gallus, Erythrocyte, read-out: IC50

Compound	CC50 [1] [µM]	pEC50 [2]	IC50 ([3]; erythrocyte)	pIC50 [3]
CN(C(=O)C1(c2ccccc2)CCCC1)c1ccc(Cl)cc1	20	7.10		
CN(C(=O)C1(c2ccccc2)CCCC1)C1CCCCC1	21	6.35		
CN(C(=O)C1(c2ccccc2)CCCC1)c1ccc(C#N)cc1	> 100	7.01		
CN(C(=O)C1(c2ccc(Cl)cc2)CC1)c1ccccc1	49	5.73		
O=C(N(CCO)c1ccccc1)C1(c2ccccc2)CCCC1	79	6.24		
CN(C(=O)C1(c2ccc(Cl)cc2)CCCC1)c1ccccc1	21	6.72		
CN(C(=O)C1(c2ccccc2)CCCC1)c1cccc(C#N)c1	56	6.14		
CN(C(=O)C1(c2ccccc2)CCCC1)c1ccc(C(F)(F)F)cc1	21	5.67		
COc1ccc(C2(C(=O)N(C)c3ccccc3)CCCC2)cc1	69	6.12		
CN(C(=O)C1(c2ccccc2)CCCC1)c1cccnc1	> 100	4.79		
O=C(N1CCOCC1)C1(c2ccccc2)CCCC1	> 100	4.55	Not Active	
CN(C(=O)C1(c2ccccc2)CCCC1)c1ccccc1	52	6.62		
O=C(N1CCCc2ccccc21)C1(c2ccccc2)CCCC1	24	< 4.00		
CN(C(=O)C1(c2ccccc2)CCCC1)c1ccccc1Cl	23	6.74		
CCN(C(=O)C1(c2ccccc2)CCCC1)c1ccccc1	56	6.59		
CC1(C)C[C@H](O)C[C@](C)(CNC(=O)c2cc(Cl)ccc2O)C1	> 50	7.22		6.28
O=C(N1CCCCC1)C1(c2ccccc2)CCCC1	> 100	5.68		5.66
CN(C(=O)C1(c2ccc(Cl)cc2)CCC1)c1ccccc1	24	6.57		
CN(C(=O)C1(c2cccc(C(F)(F)F)c2)CCCC1)c1ccccc1	20	5.65		
O=C(Nc1ccccc1)C1(c2ccccc2)CCCC1	> 100	< 4.00		
CN(C(=O)C1(c2ccc(Cl)cc2)CCCCC1)c1ccccc1	7.4	< 5.00		
COC(=O)[C@@]1(C)CCC[C@]2(C)c3cc(OC)ccc3C(=O)C[C@@H]12	67	6.05		5.49
CN(C(=O)C1(c2ccccc2)CCCC1)c1cccc(Cl)c1	17	6.34		
